In ChEMBL document CHEMBL4145567, “Natural Stilbenoids Have Anti-Inflammatory Properties in Vivo and Down-Regulate the Production of Inflammatory Mediators NO, IL6, and MCP1 Possibly in a PI3K/Akt-Dependent Manner” (J Nat Prod, 2018) one finds Activity, IC50 and inhibition data, which are given here for 15 molecules.

Assay [1] relates to J774. The assay is described as follows: Antiinflammatory activity in mouse J774 cells assessed as reduction in LPS-induced IL6 expression after 24 hrs by ELISA. It counts as functional, cell-based. Particulars: for IC50: J774, 24 h. In outline:
(§1)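 J774 macrophages were grown 72 h to confluence in DMEM with 10% heat-inactivated FBS. Cells were stimulated with LPS (10 ng/mL) with increasing compound concentrations for 24 h. IL6 or MCP1 in the collected medium was measured by ELISA. Concentration giving 50% inhibition was taken from the concentration series; mean + SEM, n = 4.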

Assay [2] deals with J774. The assay is described as follows: Inhibition of PI3K/Akt in mouse J774 cells assessed as reduction in LPS-induced Akt phosphorylation at Ser473 after 4 hrs by Western blot analysis. Format: cell-based. In outline:
(§2)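 J774 macrophages were exposed to LPS (10 ng/mL) for 4 h with increasing compound concentrations, then lysed on ice in Tris/EDTA/Triton buffer with protease and phosphatase inhibitors. Lysate protein (20 μg) was Western blotted with an antibody against Akt phospho-S473. Chemiluminescence was quantified; mean + SEM, n = 4.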

Assay [3] relates to J774. The assay is described as follows: Antiinflammatory activity in mouse J774 cells assessed as reduction in LPS-induced MCP1 expression after 24 hrs by ELISA. It counts as functional, cell-based. The following applies: for IC50: J774, 24 h. In outline:
as §1
A general note: ELISA stands for enzyme-linked immunosorbent assay.

Assay [4] has as its system J774. Description: Antiinflammatory activity in mouse J774 cells assessed as reduction in LPS-induced nitric oxide production after 24 hrs by Griess assay. It counts as functional, cell-based. The following applies: for IC50: J774, 24 h. The method, boiled down: (§3)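 Confluent J774 macrophages (72 h growth, DMEM/10% FBS) were treated with LPS 10 ng/mL plus increasing compound concentrations for 24 h. NO production was followed as nitrite accumulated in the medium, measured by Griess test. The half-maximal inhibitory concentration was derived from the concentration series; n = 4.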
For orientation: Nitrite, measured by Griess reagent, commonly stands in for NO production.

In assay [5] the test system is J774. The assay is described as follows: Inhibition of PI3K/Akt in mouse J774 cells assessed as reduction in LPS-induced Akt phosphorylation at Ser473 at 30 uM after 4 hrs by Western blot analysis. It counts as cell-based. The method, boiled down:
as §2
In general terms: Immunoblotting shows a protein as a band on a membrane.

Assay [6] relates to J774. Description: Inhibition of PI3K/Akt in mouse J774 cells assessed as reduction in LPS-induced Akt phosphorylation at Ser473 at 100 uM after 4 hrs by Western blot analysis. Format: cell-based. In outline: as §2
Assay [7] relates to J774. Description: Antiinflammatory activity in mouse J774 cells assessed as reduction in LPS-induced nitric oxide production at 30 uM after 24 hrs by Griess assay. Format: functional, cell-based. The method, boiled down: as §3
The test system of assay [8] is J774. Description: Antiinflammatory activity in mouse J774 cells assessed as reduction in LPS-induced IL6 expression at 30 uM after 24 hrs by ELISA. It counts as functional, cell-based. The method, boiled down: as §1
Assay [9] relates to J774. The assay is described as follows: Antiinflammatory activity in mouse J774 cells assessed as reduction in LPS-induced MCP1 expression at 30 uM after 24 hrs by ELISA. It counts as functional, cell-based. The method, boiled down: as §1
Assay [10] has as its system Mus musculus. Description: Antiinflammatory activity in carrageenan induced C57BL/6 mouse model of inflammation assessed as reduction in MCP1 expression in hind paw at 2 mg/kg, ip pretreated for 1 to 2 hrs followed by carrageenan challenge measured after 6 hrs by ELISA. Format: functional, organism-based. The method, boiled down:
(§4)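 Compound was given i.p. in 10% DMSO/PBS (pH 7.4) before intradermal 1.5% w/v λ-carrageenan (50 μL) into one hindpaw under anesthesia; the contralateral paw got saline. At 6 h, paw tissue was collected into 50 mM Tris pH 7.4, 150 mM NaCl with protease/phosphatase inhibitors, minced and centrifuged (10000g, 10 min). Supernatant cytokine was read by ELISA; n = 6–7/group.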

Assay [11] concerns Mus musculus. The assay is described as follows: Antiinflammatory activity in carrageenan induced C57BL/6 mouse model of inflammation assessed as reduction in paw edema at 2 mg/kg, ip pretreated for 1 to 2 hrs followed by carrageenan challenge measured after 3 to 6 hrs by plethysmometer. It counts as functional, organism-based. In outline:
(§5)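 Mice got compound i.p. in 10% DMSO in PBS (pH 7.4) before carrageenan. Under i.p. medetomidine (0.5 mg/kg) plus ketamine (75 mg/kg), one hindpaw received 50 μL intradermal 1.5% w/v λ-carrageenan in saline, and the contralateral paw got saline. Paw volume was measured by plethysmometer before and 3 and 6 h after. Edema = carrageenan-paw minus saline-paw volume change; n = 6–7/group.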

Assay [12] deals with Mus musculus. Description: Antiinflammatory activity in carrageenan induced C57BL/6 mouse model of inflammation assessed as reduction in IL6 expression in hind paw at 2 mg/kg, ip pretreated for 1 to 2 hrs followed by carrageenan challenge measured after 6 hrs by ELISA. Format: functional, organism-based. In outline:
as §4

Assay [13] relates to Mus musculus. Description: Antiinflammatory activity in carrageenan induced C57BL/6 mouse model of inflammation assessed as reduction in IL6 expression in hind paw at 15 mg/kg, ip pretreated for 1 to 2 hrs followed by carrageenan challenge measured after 6 hrs by ELISA. Format: functional, organism-based. In outline:
as §4

Assay [14] has as its system J774. Description: Inhibition of PI3K/Akt in mouse J774 cells assessed as reduction in LPS-induced Akt phosphorylation at Ser473 at 10 uM after 4 hrs by Western blot analysis. It counts as cell-based. The method, boiled down:
as §2

Assay [15] concerns Mus musculus. The assay is described as follows: Antiinflammatory activity in carrageenan induced C57BL/6 mouse model of inflammation assessed as reduction in paw edema at 15 mg/kg, ip pretreated for 1 to 2 hrs followed by carrageenan challenge measured after 3 to 6 hrs by plethysmometer. It counts as functional, organism-based. The method, boiled down:
as §5

Assay [16] has as its system Mus musculus. Description: Antiinflammatory activity in carrageenan induced C57BL/6 mouse model of inflammation assessed as reduction in MCP1 expression in hind paw at 15 mg/kg, ip pretreated for 1 to 2 hrs followed by carrageenan challenge measured after 6 hrs by ELISA. Format: functional, organism-based. In outline:
as §4

The test system of assay [17] is Mus musculus. Description: Antiinflammatory activity in carrageenan induced C57BL/6 mouse model of inflammation assessed as reduction in MCP1 expression in hind paw at 30 mg/kg, ip pretreated for 1 to 2 hrs followed by carrageenan challenge measured after 6 hrs by ELISA. It counts as functional, organism-based. In outline:
as §4

For assay [18], the system named is Mus musculus. Description: Antiinflammatory activity in carrageenan induced C57BL/6 mouse model of inflammation assessed as reduction in paw edema at 30 mg/kg, ip pretreated for 1 to 2 hrs followed by carrageenan challenge measured after 3 to 6 hrs by plethysmometer. Format: functional, organism-based. In outline: as §5
Assay [19] deals with Mus musculus. Description: Antiinflammatory activity in carrageenan induced C57BL/6 mouse model of inflammation assessed as reduction in IL6 expression in hind paw at 30 mg/kg, ip pretreated for 1 to 2 hrs followed by carrageenan challenge measured after 6 hrs by ELISA. It counts as functional, organism-based. The method, boiled down:
as §4

Activity calls are given as the source filed them. No cut-off for these calls is given here.

Regarding `COc1ccc(/C=C/c2cc(O)cc(O)c2)cc1O`, the Activity entry in the assay with J774 [1], in the assay with J774 [3] and in the assay with J774 [4] was “Dose-dependent effect” in each case. Moreover, the IC50 in the assay on J774 [1] was found to be 99.1 µM; in the assay on J774 [3] it was 19.4 µM; in the assay with J774 [4] it was 103 µM. Besides, in the assay with J774 [2], the inhibition entry was “Dose-dependent effect”.
As for `C=CCOc1cc(O)cc(/C=C/c2ccccc2)c1`, the inhibition result in the assay on J774 [5] is “Active”.
On the same count and under the same terms, the value for `CC(C)(C)Oc1cc(O)cc(/C=C/c2ccccc2)c1` was “inactive”; that for `CCCOc1cc(O)cc(/C=C/c2ccccc2)c1` was “inactive”.
`CCOc1cc(O)cc(/C=C/c2ccccc2)c1`: the inhibition result in the assay on J774 [5] is “Active”.
With `COc1ccc(/C=C/c2cc(O)cc(O[C@@H]3O[C@H](CO)[C@@H](O)[C@H](O)[C@H]3O)c2)cc1O`, in the assay on J774 [6], the inhibition entry was “inactive”. The outcome in the assay on J774 [7], with J774 [8] and in the assay with J774 [9] was inactive.
For `C[C@@H]1C[C@H]2[C@@H]3CCC4=CC(=O)C=C[C@]4(C)[C@@]3(F)[C@@H](O)C[C@]2(C)[C@@]1(O)C(=O)CO`, the result with Mus musculus [10], with Mus musculus [11] and with Mus musculus [12] was Active.
As for `OC[C@H]1O[C@@H](Oc2cc(O)cc(/C=C/c3ccc(O)c(O)c3)c2)[C@H](O)[C@@H](O)[C@@H]1O`, in the assay with J774 [6], the inhibition entry is “inactive”. The result in the assay with J774 [7], with J774 [8] and with J774 [9] was inactive.
Turning to `Oc1cc(/C=C/c2ccccc2)cc(OCc2ccccc2)c1`, the inhibition result in the assay on J774 [5] is “inactive”.
As for `O=c1cc(N2CCOCC2)oc2c(-c3ccccc3)cccc12` [LY-294002], the result in the assay with Mus musculus [13], in the assay on Mus musculus [15] and with Mus musculus [16] was Active. Also, the IC50 in the assay on J774 [1] turned out to be 5.1 µM; in the assay with J774 [3], 3.7 µM; with J774 [4], 8.9 µM. The inhibition entry in the assay on J774 [14] is “Active”.
On to `Oc1cc(O)cc(/C=C/c2ccc(O)c(O)c2)c1` [PICEATANNOL], for which the Activity result with J774 [1], with J774 [3] and with J774 [4] was “Dose-dependent effect” in each case. In addition, the IC50 in the assay on J774 [1] came to 13 µM; in the assay with J774 [3] it was 4 µM; with J774 [4] it was 2.6 µM. For the same molecule, the result in the assay with Mus musculus [17], in the assay on Mus musculus [18] and in the assay with Mus musculus [19] was Active. Besides, the inhibition result in the assay on J774 [2] was “Dose-dependent effect”.
For `COc1cc(O)cc(/C=C/c2ccccc2)c1` [PINOSYLVIN METHYL ETHER], the Activity entry in the assay on J774 [1], in the assay with J774 [3] and with J774 [4] was “Dose-dependent effect” in each case. In addition, the IC50 in the assay on J774 [1] was determined as 30.2 µM; with J774 [3] it was 23.7 µM; in the assay on J774 [4], 37 µM. Further, the inhibition entry with J774 [2] was “Dose-dependent effect”.
With `Oc1cc(O)cc(/C=C/c2ccccc2)c1` [PINOSYLVIN], the Activity entry with J774 [1], in the assay with J774 [3] and in the assay on J774 [4] was “Dose-dependent effect” in each case. The IC50 with J774 [1] amounted to 32.1 µM; in the assay on J774 [3] it was 38.7 µM; in the assay on J774 [4] it was 16.6 µM. Besides, the result in the assay with Mus musculus [17], in the assay on Mus musculus [18] and in the assay on Mus musculus [19] was Active. Moreover, the inhibition entry in the assay with J774 [2] is “Dose-dependent effect”.
On to `COc1cc(/C=C/c2ccc(O)cc2)cc(OC)c1` [PTEROSTILBENE], for which the Activity result in the assay on J774 [1], in the assay on J774 [3] and with J774 [4] was “Dose-dependent effect” each time. Besides, the results for the IC50 in the assay on J774 [1], with J774 [3] and in the assay with J774 [4] were 8.7 µM, 10.5 µM and 16.7 µM, respectively. The outcome in the assay with Mus musculus [17], in the assay with Mus musculus [18] and with Mus musculus [19] was Active. In addition, the inhibition entry in the assay with J774 [2] is “Dose-dependent effect”.
On to `Oc1ccc(/C=C/c2cc(O)cc(O)c2)cc1` [RESVERATROL], for which the Activity result in the assay with J774 [1], in the assay on J774 [3] and in the assay on J774 [4] was “Dose-dependent effect” throughout. Moreover, the IC50 worked out at 6.8 µM in the assay on J774 [1], 13.6 µM in the assay with J774 [3] and 12.2 µM with J774 [4]. For the same molecule, the inhibition result with J774 [2] is “Dose-dependent effect”.

By IC50 is commonly meant the concentration at which inhibition is half-maximal.
